Results of several laboratories.
LRRK2 G2019S: Leucine-rich repeat serine/threonine-protein kinase 2 (LRRK2, Homo sapiens, UniProt Q5S007, G2019S)
LRRK2: Leucine-rich repeat serine/threonine-protein kinase 2 (LRRK2, Homo sapiens, UniProt Q5S007)

SMILES | target | effect on | method | concentration | remaining binding [%]
O=C(Nc1c[nH]nc1C(=O)NC1CCNCC1)c1cc(F)cc(F)c1 | LRRK2 G2019S | binding | competition with immobilised ligand | 1 µM | 93
O=C(c1ccc(Nc2ncc(Cl)c(-c3ccc(Cl)s3)n2)cc1)N1CCC(N2CCCC2)CC1 | LRRK2 G2019S | binding | competition with immobilised ligand | 1 µM | 1.1
c1ccc(N2CCN(Cc3nc4ccccc4[nH]3)CC2)nc1 | LRRK2 | binding | competition with immobilised ligand | 1 µM | 99
CN(C)c1ncc(F)c(-c2cnn3ncccc23)n1 | LRRK2 G2019S | binding | – | 1 µM | 100
CCC(=N\O)/C(C)=C/c1ccc(F)cc1 | LRRK2 | cell-free assay | competition with immobilised ligand | 1 µM | 90
CN(CCCC(F)(F)F)c1nccc(-c2cnn3ncccc23)n1 | LRRK2 G2019S | binding | – | 1 µM | 100
CC(=O)c1c(NS(C)(=O)=O)c2cc(-c3ccc(Cl)cc3)c(-c3ccc(Cl)cc3Cl)nc2n(C)c1=O | LRRK2 | cell-free assay | competition with immobilised ligand | 1 µM | 65
Cc1cnc(Nc2ccc(C(=O)N3CCC(N4CCCC4)CC3)cc2)nc1-c1cc2ccccc2s1 | LRRK2 G2019S | binding | competition with immobilised ligand | 1 µM | 2.8
CN(c1nccc(-c2cnn3ncccc23)n1)C1CC1 | LRRK2 | binding | – | 1 µM | 100
Cc1nc(C2CCN(C(=O)c3ccc(OC(F)(F)F)cc3N)CC2)c2ncc(N3CCN(C)CC3)cc2n1 | LRRK2 G2019S | cell-free assay | competition with immobilised ligand | 1 µM | 100
CN(C)c1nccc(-c2cnn3ncccc23)n1 | LRRK2 G2019S | binding | – | 1 µM | 69
COc1ncc2cc3ccccc3nc2c1C#N | LRRK2 G2019S | cell-free assay | competition with immobilised ligand | 5 µM | 100
Nc1ncc2c(n1)-c1c([nH]c3ccc(C#CC4CC4)cc13)CCCC2 | LRRK2 | binding | competition with immobilised ligand | 1 µM | 83
FC(F)(F)Oc1cccc(-c2cnc3ccc(-c4ccncc4)nn23)c1 | LRRK2 | cell-free assay | competition with immobilised ligand | 5 µM | 52
CC(=O)N1CCC(c2ccc(C(=O)NC(=N)N)cc2C(F)(F)F)CC1 | LRRK2 G2019S | cell-free assay | competition with immobilised ligand | 1 µM | 100
C[C@@H](c1ccc(-n2cnc3c(N)ncnc32)cc1)N1CCc2nn(C)c(Cc3ccccc3)c2C1=O | LRRK2 G2019S | binding | competition with immobilised ligand | 0.1 µM | 92
O=C(NCCCN1CCOCC1)c1ccc(Nc2ncc(Cl)c(-c3ccc(Cl)s3)n2)cc1 | LRRK2 G2019S | binding | competition with immobilised ligand | 1 µM | 10
C[C@H]1CCN(c2nccc(-c3cnn4ncccc34)n2)C1 | LRRK2 | binding | – | 1 µM | 67

SMILES | target | effect on | method | concentration | remaining binding [%]
COc1cnc(Nc2cccc(S(N)(=O)=O)c2)nc1N1CCN(c2ccccc2)C(=O)C1 | LRRK2 G2019S | binding | competition with immobilised ligand | 1 µM | 100
CCN1CCN(Cc2ccc(C(=O)Nc3ccc(C)c(Oc4ccc5c(c4)CC(=O)N5)c3)cc2C(F)(F)F)CC1 | LRRK2 | binding | competition with immobilised ligand | 1 µM | 100
C=CC(=O)N1CCC(C(=O)NCC(=O)N2CCN(c3nc(-c4cnc(N)nc4C(F)F)nc(N4CCOCC4)n3)CC2)CC1 | LRRK2 G2019S | binding | competition with immobilised ligand | 1 µM | 79
CNC(=O)[C@@H]1CC[C@@H](n2c(-c3ccc4cnccc4c3)nc3ccc(C(=O)NCc4cccc(C(N)=O)c4)cc32)C1 | LRRK2 | binding | competition with immobilised ligand | 1 µM | 100
CN(C)c1nccc(-c2cnc3ncccn23)n1 | LRRK2 | binding | – | 1 µM | 61
O=C(NCC1CCOCC1)c1n[nH]cc1NC(=O)c1c(F)cccc1F | LRRK2 | binding | competition with immobilised ligand | 1 µM | 76
O=C(NCCCN1CCOCC1)c1ccc(Nc2nccc(-c3cc4ccccc4s3)n2)cc1 | LRRK2 | binding | competition with immobilised ligand | 1 µM | 63
CCS(=O)(=O)c1cc2cc(C[C@](O)(CC(C)(C)c3ccc(F)cc3C(N)=O)C(F)(F)F)[nH]c2cn1 | LRRK2 | cell-free assay | competition with immobilised ligand | 1 µM | 100
c1cnn2ncc(-c3ccnc(N4CCC45COC5)n3)c2c1 | LRRK2 | binding | – | 1 µM | 35
c1cncc(-c2cccc(Nc3nccc(NC4CCCCC4)n3)c2)c1 | LRRK2 G2019S | binding | competition with immobilised ligand | 10 µM | 61
Cc1cc(-n2nc(Cc3cc(F)cc(C(F)(F)F)c3)nc2C)ccc1C(N)=O | LRRK2 G2019S | cell-free assay | competition with immobilised ligand | 1 µM | 100
F[C@@H]1CCN(c2nccc(-c3cnn4ncccc34)n2)C1 | LRRK2 | binding | – | 1 µM | 100
C[C@@H]1CN(c2cc(-c3nn(C)c4ccc(OC5(C)CC5)cc34)ncn2)C[C@H](C)O1 | LRRK2 | binding | competition with immobilised ligand | 1 µM | 22
O=C(c1ccc(Nc2nccc(-c3cc4ccccc4s3)n2)cc1)N1CCC(N2CCCC2)CC1 | LRRK2 G2019S | binding | competition with immobilised ligand | 1 µM | 16
COc1cnc(Nc2cccc(S(N)(=O)=O)c2)nc1N1CCN(c2ccccc2)CC1 | LRRK2 G2019S | binding | competition with immobilised ligand | 1 µM | 95
O=C(c1ccc(Nc2ncc(Cl)c(-c3cc4ccccc4s3)n2)cc1)N1CCC(N2CCCC2)CC1 | LRRK2 G2019S | binding | competition with immobilised ligand | 1 µM | 5.9
CN1CCN(c2ccc(Nc3nccc(-c4cccc([N+](=O)[O-])c4)n3)cc2C(F)(F)F)CC1 | LRRK2 G2019S | binding | – | 10 µM | 49
